Measured values reported in ChEMBL document CHEMBL4382221, “First-in-class DAPK1/CSF1R dual inhibitors: Discovery of 3,5-dimethoxy-N-(4-(4-methoxyphenoxy)-2-((6-morpholinopyridin-3-yl)amino)pyrimidin-5-yl)benzamide as a potential anti-tauopathies agent” (Eur J Med Chem, 2019).
Calls of active or inactive are those of the source. No cut-off for these calls is given here.

Experiments:
[1] = molecular target: T1, Death-associated protein kinase 1 (Homo sapiens, UniProt P53355); test: Inhibition of human DAPK1 (1 to 363 residues) at 20 uM using KKLNRTLSFAEPG as substrate after 120 mins in presence of 10 uM [gamma-33P]-ATP by filtration method relative to control
Method in brief: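 Radiometric HotSpot kinase assay with 10 μM ATP. Compound tested at a single 20 μM concentration, reported as mean % inhibition from two independent experiments.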
Target sequence in this assay (P53355 whole entry, looked up, the tested form may be a part): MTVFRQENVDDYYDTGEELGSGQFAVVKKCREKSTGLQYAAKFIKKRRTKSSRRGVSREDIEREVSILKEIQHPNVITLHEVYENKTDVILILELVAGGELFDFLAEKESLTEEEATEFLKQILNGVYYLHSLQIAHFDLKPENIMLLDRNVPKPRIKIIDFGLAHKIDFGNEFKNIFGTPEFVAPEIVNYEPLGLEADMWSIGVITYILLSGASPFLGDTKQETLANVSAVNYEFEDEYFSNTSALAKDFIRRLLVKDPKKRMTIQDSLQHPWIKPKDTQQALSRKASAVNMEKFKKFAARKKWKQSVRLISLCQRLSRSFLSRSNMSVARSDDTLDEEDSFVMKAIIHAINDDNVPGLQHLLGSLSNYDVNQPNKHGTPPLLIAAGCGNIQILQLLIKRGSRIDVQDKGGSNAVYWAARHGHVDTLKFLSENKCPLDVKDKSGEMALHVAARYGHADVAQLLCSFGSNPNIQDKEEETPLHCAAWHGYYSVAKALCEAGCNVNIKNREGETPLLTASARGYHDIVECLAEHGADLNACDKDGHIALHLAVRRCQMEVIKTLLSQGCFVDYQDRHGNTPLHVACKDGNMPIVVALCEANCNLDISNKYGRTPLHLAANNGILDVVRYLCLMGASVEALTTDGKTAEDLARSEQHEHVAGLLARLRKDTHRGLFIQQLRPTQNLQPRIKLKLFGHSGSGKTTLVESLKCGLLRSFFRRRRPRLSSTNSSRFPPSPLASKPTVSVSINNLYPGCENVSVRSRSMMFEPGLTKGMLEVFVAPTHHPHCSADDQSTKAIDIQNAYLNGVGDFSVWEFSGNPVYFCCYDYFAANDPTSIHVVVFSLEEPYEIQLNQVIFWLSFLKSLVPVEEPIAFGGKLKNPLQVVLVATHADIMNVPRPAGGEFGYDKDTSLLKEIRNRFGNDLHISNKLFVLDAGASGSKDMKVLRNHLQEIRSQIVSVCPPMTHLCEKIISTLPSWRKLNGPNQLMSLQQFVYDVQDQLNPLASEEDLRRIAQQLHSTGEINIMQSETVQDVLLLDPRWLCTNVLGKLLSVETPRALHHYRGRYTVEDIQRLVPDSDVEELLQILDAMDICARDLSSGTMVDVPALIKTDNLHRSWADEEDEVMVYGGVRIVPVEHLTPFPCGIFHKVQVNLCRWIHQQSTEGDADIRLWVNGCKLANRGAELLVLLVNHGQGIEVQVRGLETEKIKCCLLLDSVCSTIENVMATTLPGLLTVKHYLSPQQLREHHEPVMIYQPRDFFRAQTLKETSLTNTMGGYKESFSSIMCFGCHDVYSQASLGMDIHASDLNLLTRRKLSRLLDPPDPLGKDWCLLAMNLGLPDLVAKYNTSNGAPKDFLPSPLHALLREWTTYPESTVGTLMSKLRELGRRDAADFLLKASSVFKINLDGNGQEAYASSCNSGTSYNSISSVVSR

[2] = molecular target: T2, Macrophage colony-stimulating factor 1 receptor (Homo sapiens, UniProt P07333); test: Inhibition of human CSF1R using poly[Glu:Tyr] (4:1) as substrate after 120 mins in presence of 10 uM [gamma-33P]-ATP by filtration method
Method in brief: (§1)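 Radiometric HotSpot assay with direct measurement of phosphorylated substrate at 10 μM ATP. IC50 was taken from a duplicate 10-dose series, 3-fold dilutions starting at 20 μM, reported as mean.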

[3] = molecular target: T2, Macrophage colony-stimulating factor 1 receptor; test: Inhibition of human CSF1R at 10 uM using poly[Glu:Tyr] (4:1) as substrate after 120 mins in presence of 10 uM [gamma-33P]-ATP by filtration method relative to control
Method in brief: (§2)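 Radiometric HotSpot assay measuring substrate phosphorylation directly, with 10 μM ATP. Single-dose screen at 10 μM in duplicate, reported as mean % inhibition from two independent experiments.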

[4] = molecular target: T1, Death-associated protein kinase 1; test: Inhibition of DAPK1 in HEK293 tau-BiFC cells assessed as reduction in forskolin-induced tau aggregation at 1 to 50 uM after 48 hrs by Hoechst staining based HCS analysis; format: cell-based
Method in brief: (§3)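 HEK293 cells expressing tau-BiFC were exposed to compounds at 50, 10 and 1 μM with forskolin (30 μM) as the tau aggregation activator for 48 h. BiFC fluorescence intensity was quantified as the read-out. Data are mean ± SD.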
Target sequence in this assay (P53355 whole entry, looked up, the tested form may be a part): as above

[5] = molecular target: T1, Death-associated protein kinase 1; test: Inhibition of human DAPK1 (1 to 363 residues) using KKLNRTLSFAEPG as substrate after 120 mins in presence of 10 uM [gamma-33P]-ATP by filtration method; method in brief: as §1
Target sequence in this assay (P53355 whole entry, the tested form may be a part): as the sequence (P53355 whole entry, looked up, the tested form may be a part) above

[6] = molecular target: T1, Death-associated protein kinase 1; test: Inhibition of DAPK1 in HEK293 tau-BiFC cells assessed as reduction in forskolin-induced tau aggregation at 50 uM after 48 hrs by Hoechst staining based HCS analysis; format: cell-based; method in brief: as §3
Target sequence in this assay (P53355 whole entry, looked up, the tested form may be a part): as above

[7] = molecular target: T1, Death-associated protein kinase 1; test: Inhibition of human DAPK1 (1 to 363 residues) at 10 uM using KKLNRTLSFAEPG as substrate after 120 mins in presence of 10 uM [gamma-33P]-ATP by filtration method relative to control; method in brief: as §2
Target sequence in this assay (P53355 whole entry, looked up, the tested form may be a part): as above

[8] = molecular target: T1, Death-associated protein kinase 1; test: Inhibition of DAPK1 in HEK293 tau-BiFC cells assessed as reduction in forskolin-induced tau aggregation at 10 uM after 48 hrs by Hoechst staining based HCS analysis; format: cell-based; method in brief: as §3
Target sequence in this assay (P53355 whole entry, looked up, the tested form may be a part): as above

BV-2 = test: Anti-neuroinflammatory activity in mouse BV2 cells assessed as inhibition of LPS-stimulated NO production at 10 uM preincubated for 1 hr followed by LPS stimulation for 23 hrs by Griess reagent based assay relative to control; format: functional
Method in brief: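 Mouse BV-2 microglia were stimulated with LPS, with or without compound at 10 μM, and NO production was measured. Values are means ± SD of five independent experiments.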

T2 sequence (P07333 whole entry): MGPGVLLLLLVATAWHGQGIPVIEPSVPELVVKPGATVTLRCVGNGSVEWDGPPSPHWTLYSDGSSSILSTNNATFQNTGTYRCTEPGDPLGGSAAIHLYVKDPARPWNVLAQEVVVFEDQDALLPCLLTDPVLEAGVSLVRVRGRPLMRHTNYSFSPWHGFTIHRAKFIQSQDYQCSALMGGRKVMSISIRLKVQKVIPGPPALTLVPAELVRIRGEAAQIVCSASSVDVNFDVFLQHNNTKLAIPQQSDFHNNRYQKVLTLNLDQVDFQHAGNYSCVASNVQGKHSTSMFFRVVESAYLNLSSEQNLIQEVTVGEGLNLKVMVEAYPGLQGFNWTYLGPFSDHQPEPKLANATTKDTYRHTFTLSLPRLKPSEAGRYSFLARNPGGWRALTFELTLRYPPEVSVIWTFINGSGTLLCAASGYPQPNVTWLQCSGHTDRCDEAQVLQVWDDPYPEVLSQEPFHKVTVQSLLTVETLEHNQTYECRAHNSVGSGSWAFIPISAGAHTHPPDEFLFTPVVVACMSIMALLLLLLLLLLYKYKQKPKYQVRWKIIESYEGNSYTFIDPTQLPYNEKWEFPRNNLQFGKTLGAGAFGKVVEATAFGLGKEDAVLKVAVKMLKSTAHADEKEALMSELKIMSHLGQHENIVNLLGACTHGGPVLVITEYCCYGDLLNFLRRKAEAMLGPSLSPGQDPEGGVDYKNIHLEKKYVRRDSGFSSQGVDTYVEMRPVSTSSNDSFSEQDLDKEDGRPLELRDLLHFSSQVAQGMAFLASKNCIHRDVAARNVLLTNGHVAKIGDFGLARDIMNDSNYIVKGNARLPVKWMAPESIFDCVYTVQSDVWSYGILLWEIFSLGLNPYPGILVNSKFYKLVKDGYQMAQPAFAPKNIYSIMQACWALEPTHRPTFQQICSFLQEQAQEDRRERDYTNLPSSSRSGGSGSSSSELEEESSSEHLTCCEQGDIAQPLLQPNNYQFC

SMILES | inhibition [1] [%] | IC50 [2] [µM] | inhibition [3] [%] | inhibition [4] | IC50 [5] [µM] | inhibition [6] | inhibition [7] [%] | inhibition [8] | inhibition (BV-2)
COc1ccc(Oc2nc(Nc3ccc(N4CCOCC4)cc3)ncc2NC(=O)c2cccc(C(F)(F)F)c2)cc1 | 69.7 | 4.89 | 74.7 | inactive | 2.61 | – | – | – | –
COc1ccc(Oc2nc(Nc3ccc(N4CCOCC4)cc3)ncc2NC(=O)c2cccc(OC)c2)cc1 | – | 0.78 | 91.8 | – | 7.44 | Active | 75.1 | – | –
COc1cccc(Oc2nc(Nc3ccc(N4CCOCC4)cc3)ncc2NC(N)=O)c1 | – | 1.29 | 77.6 | – | – | – | 15.8 | – | –
COc1ccc(Oc2nc(Nc3ccc(N4CCOCC4)nc3)ncc2NC(N)=O)cc1 | – | – | 35.4 | – | – | – | 19.7 | – | –
COc1ccc(Oc2nc(Nc3ccc(N4CCOCC4)cc3)ncc2NC(=O)c2cc(OC)cc(OC)c2)cc1 | 66 | 0.12 | 95.3 | – | 2.77 | Active | – | inactive | inactive
COc1ccc(Oc2nc(Nc3ccc(N4CCCCC4)nc3)ncc2NC(=O)c2cc(OC)cc(OC)c2)cc1 | – | 1.72 | 76 | – | 2.69 | Active | 67.3 | – | –
